Source: ChEMBL document CHEMBL2163305, “Nanomolar potency and metabolically stable inhibitors of kidney urea transporter UT-B” (J Med Chem, 2012)

What was measured:
[1] = Metabolic stability in rat liver microsomes assessed as compound remaining at 5 uM after 30 mins; type: ADME, Microsome; conditions: read-out: Stability
Blood = assay: Drug uptake in mouse blood at 200 ug, ip at 6 hrs; type: ADME, organism-based; conditions: in vivo
Summary of the method: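 Mice (8–10 weeks, 25–35 g) received 200 μg of each of two inhibitors together by ip injection in DMSO/Tween-80/PEG400 formulation. Blood taken at 6 h, diluted with equal volume of water, extracted with ethyl acetate, LC/MS against standards. SE, 3 mice.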

[2] = Half life in rat liver microsomes at 5 uM; type: ADME, Microsome
[3] = Drug excretion in mouse urine at 400 ug, ip administered as bolus dose; type: ADME, organism-based; conditions: in vivo
Mus musculus = assay: Antidiuretic activity in mouse assessed as reduction in urine osmolality at 400 ug, ip administered 1 hr followed by dDAVP administration (reference value: >3 Osm/kg); type: functional
Kidney = assay: Drug uptake in mouse kidney at 400 ug, ip administered as bolus dose; type: ADME, organism-based; conditions: in vivo, read-out: Drug uptake
Homo sapiens = species on record: Homo sapiens; assay: Inhibition of UT-B-mediated urea transport in human erythrocytes incubated for 10 mins prior to urea addition by Stopped-flow light scattering assay; type: cell-based
Summary of the method: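 Human venous blood in heparin, kept at 4 °C and used within 48 h, diluted in PBS to ~0.5% hematocrit. Inhibitor for 10 min, then mixed 1:1 in stopped-flow to impose a 100 mM inward urea gradient. Cell swelling followed as 90° scattered light at 530 nm. Urea permeability and % inhibition computed.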

Compound | remaining at 0.5 h, 5 µM [1] | further results
O=S(=O)(c1ccc(C(F)(F)F)cc1)c1nnn2c1nc(NCc1cccs1)c1sccc12 | 99% | –
O=S(=O)(c1ccc(OC(F)(F)F)cc1)c1nnn2c1nc(NCc1cccs1)c1sccc12 | 95% | –
O=S(=O)(c1ccc(Br)cc1)c1nnn2c1nc(NCc1cccs1)c1sccc12 | 60% | –
COc1ccc(S(=O)(=O)c2nnn3c2nc(NCc2cccs2)c2sccc23)cc1 | 6% | –
O=S(=O)(c1cccs1)c1nnn2c1nc(NCc1cccs1)c1sccc12 | < 5% | –
COc1ccc(CNc2nc3c(S(=O)(=O)c4ccc(C(C)C)cc4)nnn3c3ccsc23)cc1 | 7% | –
CC(C)c1ccc(S(=O)(=O)c2nnn3c2nc(NCc2ccco2)c2sccc23)cc1 | > 99% | –
CCc1ccc(S(=O)(=O)c2nnn3c2nc(NCc2cccs2)c2sccc23)cc1 | < 5% | Drug uptake (Blood): Active; half-life at 5 µM [2]: 0.0467 h
CC(F)(F)c1ccc(S(=O)(=O)c2nnn3c2nc(NCc2cccs2)c2sccc23)cc1 | 96% | Drug excretion [3]: > 1 µM; Drug uptake (Blood): Active; Activity (Mus musculus): 0.5 Osm/kg; half-life at 5 µM [2]: 2 h; concentration (Kidney): > 1000 nM; inhibition (Homo sapiens): Dose-dependent effect
O=S(=O)(c1ccc(F)cc1)c1nnn2c1nc(NCc1cccs1)c1sccc12 | 27% | –
CC(C)c1ccc(S(=O)(=O)c2nnn3c2nc(NCc2cccc4ccccc24)c2sccc23)cc1 | 45% | –
CC(C)c1ccc(S(=O)(=O)c2nnn3c2nc(NCc2cccs2)c2sccc23)cc1 | < 5% | –
